# Plk1 PBD FP – blocks phosphopeptide binding to human Plk1 polo box domain | AID 693 | 97,000 compounds, 0.13% hits | P53350 | Plk1 PBD phosphopeptide binding, fluorescence polarization | inhibition, %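 (tested at about 20 µM)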; in the data active means inhibition above about 34%, passing the limit was not always enough
# Target sequence (P53350 whole entry, looked up, the tested form may be a part): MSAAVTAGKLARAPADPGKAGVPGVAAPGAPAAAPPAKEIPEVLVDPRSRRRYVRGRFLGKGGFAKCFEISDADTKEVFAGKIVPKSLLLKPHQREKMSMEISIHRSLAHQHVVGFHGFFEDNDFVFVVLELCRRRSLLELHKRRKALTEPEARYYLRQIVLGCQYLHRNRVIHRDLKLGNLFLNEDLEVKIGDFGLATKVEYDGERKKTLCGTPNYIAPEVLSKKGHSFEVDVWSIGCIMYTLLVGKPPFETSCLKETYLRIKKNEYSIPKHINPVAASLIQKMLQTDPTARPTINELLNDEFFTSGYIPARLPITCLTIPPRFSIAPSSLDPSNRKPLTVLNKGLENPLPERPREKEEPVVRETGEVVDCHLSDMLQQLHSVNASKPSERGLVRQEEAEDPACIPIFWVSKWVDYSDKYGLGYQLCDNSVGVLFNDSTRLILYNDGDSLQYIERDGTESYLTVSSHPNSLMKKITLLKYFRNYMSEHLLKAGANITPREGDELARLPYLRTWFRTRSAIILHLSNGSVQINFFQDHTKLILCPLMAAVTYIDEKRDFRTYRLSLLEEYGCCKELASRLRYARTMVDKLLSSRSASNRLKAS
# PLK1 kinase inh – PLK1 (human) kinase inhibition; P53350; recombinant PLK1 kinase, TR-FRET peptide phosphorylation; inhibition, % at 10 µM; 97,000 compounds, 0.53% hits; AID 619;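 active means inhibition of 50% or more in the single-concentration screen; inactive means inhibition below 50%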
# HIV Rev-RRE inh – HIV Rev-RRE protein-RNA interaction inhibition; 97,000 compounds, 0.79% hits; inhibition, % at 8 µM; P05866; Rev peptide-RRE RNA binding, FRET;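 active means inhibition above the screen-wide mean plus 3 SD, cut at about 35% in these data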
#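 Test system – labelled RRE RNA duplex and labelled Rev peptide · Reagent – labelled Rev peptide · Doses – one concentration, 8 µM nominal · Incubation – 5 + 15 min at 25 °C · Signal – FRET fluorescence readout · Read-out basis – % inhibition of FRET ratio versus controls · Control set – DMSO wells as 0% and neomycin B wells as 100% inhibition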
# PTPN22 act – increases human PTPN22 phosphatase activity. Q9Y2R2. recombinant LYP, DiFMUP fluorescence; 0 = plate median, 100 = signal doubled. activation, % at 2 µM. 96,000 compounds, 0.11% hits. AID 697;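 active means activation at 2 µM above a set limit, the mean plus 5 SD, cut at about 37% in these data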
# PTPN22 inh 2 – blocks human PTPN22 phosphatase activity; 96,000 compounds, 0.21% hits; inhibition, % at 2 µM; Q9Y2R2; recombinant LYP catalytic domain, DiFMUP fluorescence;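 active means inhibition at 2 µM at or above a set limit, the screen mean plus 3 SD, cut at about 24% in these data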
# hDAT+cocaine – human DAT dopamine uptake with cocaine, either direction; Q01959; LLC-PK1 hDAT cells, [14C]-dopamine uptake with cocaine IC80; actives deviate in either direction; B-score at 10 µM; 110,000 compounds, 1.3% hits;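 active means Z score or B-score, a plate-position-corrected score, falls beyond the plate's 99.7% confidence bounds, in either direction; inactive means both scores lie inside the 99.7% bounds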
# PLK1 inh conf – PLK1 (human) kinase inhibition, confirmed; shares compounds with PLK1 kinase inh; recombinant PLK1 kinase, TR-FRET peptide phosphorylation; inhibition, % at 10 µM; AID 744; 210 compounds, 20% hits;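 active means inhibition at or above 50% in each of two repeat confirmation tests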
# TR-FRET interf – Plk1 assay compound interference counter-screen hit | shares compounds with PLK1 kinase inh | Plk1 TR-FRET assay interference, compound added post-reaction | inhibition (interference), % at 10 µM | 210 tested, under 10 active | AID 756;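 active means both duplicate runs show 50% or greater inhibition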
# Redox H2O2 DR – redox cycling H2O2 generation counter-screen for Plk1 PBD | DTT | shares compounds with Plk1 PBD FP | EC50, µM | 120 tested, under 10 active
# PTPN22 act conf – confirmation of human LYP phosphatase activators; shares compounds with PTPN22 act; Recombinant LYP, DIFMUP fluorescence, activation; zero set by plate's median compound well; activation, % at 2 µM; 100 tested, under 10 active; AID 1031
# Hits are given with their value; – = inactive; · = no result shown. Hits are enriched below; roughly 2.7% of the tested compounds scored in any of these assays. Unless noted, how the calls were made is not given here.
SMILES,Plk1 PBD FP,PLK1 kinase inh,HIV Rev-RRE inh,PTPN22 act,PTPN22 inh 2,hDAT+cocaine,others
C[C@H]1O[C@@H](O[C@H]2[C@@H](O)C[C@H](O[C@H]3[C@@H](O)C[C@H](O[C@H]4CC[C@@]5(C)[C@H](CC[C@@H]6[C@@H]5CC[C@]5(C)[C@@H](C7=CC(=O)OC7)CC[C@]65O)C4)O[C@@H]3C)O[C@@H]2C)C[C@H](O)[C@@H]1O,·,·,·,·,·,-7.2,
CC(C)(C)c1ccc(S(=O)(=O)N2CC3CC(C2)c2cccc(=O)n2C3)cc1 (centres undefined),–,–,–,–,–,2.4,
O=[N+]([O-])c1ccc(N2CCNCC2)cc1NCC1CCCO1 (centres undefined),47,–,–,–,–,–,Redox H2O2 DR=–
CC(=O)N(C)CC#CCN1CCC(O)CC1,·,·,·,·,·,–,
CC[C@@H]1C=CC=CC[C@H](C)[C@@H](O)[C@@H](C)C(=O)[C@H](C)[C@@H](O)[C@H](C)C(=O)[C@H](C)[C@@H](O)[C@H](C)C=CC(=O)O[C@H]2[C@@H](C)[C@@H](CC1)O[C@@]1(CC[C@@H](C)[C@@H](C[C@H](C)O)O1)[C@@H]2C,·,·,·,·,·,–,
COC[C@]12CN(C)C3C4[C@H](OC)[C@H]1C3([C@@H](OC)C[C@H]2O)[C@@H]1C[C@@]2(O)[C@H](OC(=O)c3ccccc3)[C@@H]1[C@]4(OC(C)=O)[C@@H](O)[C@@H]2OC,·,·,·,·,·,–,
O=C(NC1CCCCC1)[C@@H]1CC=C[C@@H]2CCN(Cc3ccccc3)C(=O)[C@@H]21,·,·,·,·,·,–,
O=C(CSC1c2ccccc2-c2ccccc21)N/N=C/c1ccccc1O,–,–,–,–,–,–,
CCCCN1C(=O)/C(=C/c2ccc(N(C)C)cc2)C(=O)N(Cc2ccco2)C1=O,–,–,53,–,–,–,
CCNc1nc(NC(C)(C)C)nc(SC)n1,·,·,·,·,·,–,
O=C1Nc2ccccc2/C1=C/c1cnc[nH]1,–,61,–,–,–,–,
CN1CCc2nc(N)c(C#N)c(-c3ccccc3)c2C1,–,–,46,–,–,–,
CN1C(=O)N(C)C(=O)C2(Sc3ccccc3C2=O)C1=O,57,–,–,–,–,–,Redox H2O2 DR=–
COc1ccc2[nH]c(C)c(CCN3CCC(=O)C(C)C3C)c2c1 (centres undefined),–,83,–,·,·,–,PLK1 inh conf=–;TR-FRET interf=–
C=CCN1CC[C@]23c4c5ccc(O)c4O[C@H]2/C(=N/NC(=O)c2ccccc2)CC[C@@]3(O)[C@H]1C5,·,·,·,·,·,–,
O=C1NC(=O)N(Cc2ccccc2Cl)C(=O)/C1=C/N1CCOCC1,–,–,–,43,–,–,PTPN22 act conf=–
Cc1ccc2c(c1)CC1(CN2C)C(=O)NC(=O)N(c2ccccc2C)C1=O (centres undefined),40,–,–,–,–,–,Redox H2O2 DR=–
COC(=O)C1=C(c2cc3ccccc3s2)C[C@@H]2CC[C@H]1N2C(=O)NCc1ccc(C(F)(F)F)cc1,·,·,·,·,·,–,
C/C=C1/CN2[C@@H]3C4CO[C@@H]3c3c([nH]c5cc(OC)ccc35)[C@@H]2CC14 (some centres undefined),·,·,·,·,·,–,
Cc1ccc2c(c1)CC1(CN2C)C(=O)NC(=O)N(c2cccc(C)c2C)C1=O (centres undefined),–,–,–,–,–,–,
COC(=O)C1=C(c2ccccc2)C[C@@H]2CC[C@H]1N2C(=O)NC1CCCCC1,·,·,·,·,·,–,
CN1CC[C@]2(c3cccc(O)c3)Cc3nc4ccccc4cc3C[C@H]2C1,·,·,·,·,·,–,
C[C@@H]1O[C@@H](O[C@H]2C[C@@H](O)[C@]3(CO)[C@H]4[C@H](O)C[C@]5(C)[C@@H](C6=CC(=O)OC6)CC[C@]5(O)[C@@H]4CC[C@]3(O)C2)[C@H](O)[C@H](O)[C@H]1O,·,·,·,·,·,-6.6,
